# ChEMBL document CHEMBL1138291, “Structure-activity studies of novel cyanoguanidine ATP-sensitive potassium channel openers for the treatment of overactive bladder” (J Med Chem, 2007)
# Assays:
# [1] = Half life in dog at 100 nmol/kg, po; assay type: ADME, organism-based, Canis lupus familiaris; conditions: in vivo
# [2] = Oral bioavailability in dog at 100 nmol/kg, po; assay type: ADME, organism-based, Canis lupus familiaris; conditions: in vivo
# [3] = Tmax in dog at 100 nmol/kg, po; assay type: ADME, organism-based, Canis lupus familiaris; conditions: in vivo
# [4] = Activity at Kir6.2 channel in Landrace pig bladder detrusor assessed as relaxation of electrically stimulated contraction; design: species or system Sus scrofa
# [5] = Plasma clearance in dog at 100 nmol/kg, iv; assay type: ADME, organism-based, Canis lupus familiaris
# [6] = Half life in dog at 100 nmol/kg, iv; assay type: ADME, organism-based, Canis lupus familiaris; conditions: in vivo
# [7] = Tmax in dog at 10 nmol/kg, po; assay type: ADME, organism-based, Canis lupus familiaris; conditions: in vivo
# [8] = Half life in dog at 10 nmol/kg, iv; assay type: ADME, organism-based, Canis lupus familiaris; conditions: in vivo
# [9] = Plasma clearance in dog at 10 nmol/kg, iv; assay type: ADME, organism-based, Canis lupus familiaris
# [10] = Half life in dog at 10 nmol/kg, po; assay type: ADME, organism-based, Canis lupus familiaris; conditions: in vivo
# [11] = Oral bioavailability in dog at 10 nmol/kg, po; assay type: ADME, organism-based, Canis lupus familiaris; conditions: in vivo
# Sus scrofa [12] = assay: Reduction of blood pressure in pig at 0.3 mg/kg, iv; assay type: functional; design: scale not given: the % may be the effect or the level left
# In short: (§1)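 Conscious obstructed, telemetered pigs held in restraint cage with 20 gauge venous catheters in both ears for dosing and blood sampling; mean arterial pressure recorded, averaged over post-dose period as percent change from baseline.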
# Sus scrofa [13] = assay: Reduction of blood pressure in pig at 1 mg/kg, iv; assay type: functional; design: scale not given: the % may be the effect or the level left; in short: as §1
# Portal vein = assay: Effect on rat portal vein; assay type: functional, tissue-based
# Sus scrofa [14] = assay: Reduction of unstable spontaneous bladder contractions in Landrace/Yorkshire pig bladder instability model at 0.3 mg/kg, iv; assay type: functional; design: scale not given: the % may be the effect or the level left
# Sus scrofa [15] = assay: Reduction of unstable spontaneous bladder contractions in Landrace/Yorkshire pig bladder instability model at 1 mg/kg, iv; assay type: functional; design: scale not given: the % may be the effect or the level left
# Sus scrofa [16] = species on record: Sus scrofa; assay: Inhibition of unstable spontaneous bladder contractions in Landrace/Yorkshire pig bladder instability model; assay type: functional, organism-based
compound,measurement,setting,value
CC(Cl)(Cl)C(NC(=O)c1cc(F)cc(F)c1)N/C(=N/C#N)Nc1ccc(C(F)(F)F)nc1 (stereo unspecified),half-life,[1],6.9 h
same,bioavailability,[2],100%
same,Tmax,[3],0.7 h
same,Log EC50,[4],-5.54
same,clearance,[5],1 mL/min/kg
same,half-life,[6],5.5 h
CC(Cl)(Cl)C(NC(=O)c1cccc(Cl)c1)N/C(=N/C#N)Nc1ccc(Cl)nc1 (stereo unspecified),Log EC50,[4],-5.35
CC(Cl)(Cl)C(NC(=O)c1ccc(Cl)cc1)N/C(=N/C#N)Nc1ccc(C(F)(F)F)nc1 (stereo unspecified),Log EC50,[4],-5.78
Cc1cccc(C(=O)NC(N/C(=N/C#N)Nc2ccc(C(F)(F)F)nc2)C(C)(Cl)Cl)c1 (stereo unspecified),Log EC50,[4],-5.94
CC(Cl)(Cl)C(NC(=O)c1cc(Cl)cc(Cl)c1)N/C(=N/C#N)Nc1ccc(C(F)(F)F)nc1 (stereo unspecified),Log EC50,[4],-5.7
"CC(O)(C(=O)Nc1ccc(C(=O)c2ccccc2)cc1)C(F)(F)F (single isomer, unassigned) [ZD-6169]",Tmax,[7],0.4 h
same,half-life,[8],1.9 h
same,clearance,[9],11.2 mL/min/kg
same,half-life,[10],1.6 h
same,bioavailability,[11],43%
CC(Cl)(Cl)C(NC(=O)c1ccc(Cl)cc1)N/C(=N/C#N)Nc1ccc(Cl)nc1 (stereo unspecified),Activity,Sus scrofa [12],1.4%
same,Activity,Sus scrofa [13],36%
same,EC50,Portal vein,813 nM
same,Activity,Sus scrofa [14],19.7%
same,Activity,Sus scrofa [15],90.7%
same,Activity,Sus scrofa [16],Dose-dependent effect
Cc1ccc(C(=O)NC(N/C(=N/C#N)Nc2ccc(C(F)(F)F)nc2)C(C)(Cl)Cl)cc1 (stereo unspecified),Log EC50,[4],-5.15
CC(Cl)(Cl)C(NC(=O)c1ccc(Cl)cc1)N/C(=N/C#N)Nc1cncc(Br)c1 (stereo unspecified),Log EC50,[4],-6.23
CC(Cl)(Cl)C(NC(=O)c1ccc(Cl)cc1)N/C(=N/C#N)Nc1ccc(F)nc1 (stereo unspecified),Log EC50,[4],-5.87
CC(Cl)(Cl)C(NC(=O)c1ccc(C(F)(F)F)cc1)N/C(=N/C#N)Nc1ccc(C(F)(F)F)nc1 (stereo unspecified),Log EC50,[4],-5.65
CC(Cl)(Cl)C(NC(=O)c1cccc(F)c1)N/C(=N/C#N)Nc1ccc(Cl)nc1 (stereo unspecified),Log EC50,[4],-5.68
CC(Cl)(Cl)C(NC(=O)c1cccc(Cl)c1)N/C(=N/C#N)Nc1ccc(C(F)(F)F)nc1 (stereo unspecified),Log EC50,[4],-5.28
CC(Cl)(Cl)C(NC(=O)c1ccc(Cl)cc1)N/C(=N/C#N)Nc1ccccc1F (stereo unspecified),Log EC50,[4],-5.98
CC(Cl)(Cl)[C@@H](NC(=O)c1ccc(Cl)cc1)N/C(=N/C#N)Nc1cccnc1,Log EC50,[4],-5.26
CC(Cl)(Cl)C(NC(=O)c1ccc(Cl)cc1)N/C(=N/C#N)Nc1cccnc1Cl (stereo unspecified),Log EC50,[4],-6.16
COc1ncccc1N/C(=N\C#N)NC(NC(=O)c1ccc(Cl)cc1)C(C)(Cl)Cl (stereo unspecified),Log EC50,[4],-6.6
CC(Cl)(Cl)C(NC(=O)c1ccc(F)cc1)N/C(=N/C#N)Nc1ccc(C(F)(F)F)nc1 (stereo unspecified),Log EC50,[4],-6.02
CC(Cl)(Cl)C(NC(=O)c1cccc(F)c1)N/C(=N/C#N)Nc1ccc(C(F)(F)F)nc1 (stereo unspecified),Log EC50,[4],-5.71
Cc1cccc(C(=O)NC(N/C(=N/C#N)Nc2ccc(Cl)nc2)C(C)(Cl)Cl)c1 (stereo unspecified),Log EC50,[4],-5.42
CC(Cl)(Cl)C(NC(=O)c1ccc(Cl)cc1)NC(=NC#N)Nc1ccc(Cl)nc1 (stereo unspecified),half-life,[1],15 h
same,bioavailability,[2],100%
same,Tmax,[3],0.4 h
same,clearance,[5],2.17 mL/min/kg
same,half-life,[6],9.9 h
CC(Cl)(Cl)C(NC(=O)c1cc(Cl)cc(Cl)c1)N/C(=N/C#N)Nc1ccc(Cl)nc1 (stereo unspecified),Log EC50,[4],-5.44
CC(Cl)(Cl)C(NC(=O)c1cccs1)N/C(=N/C#N)Nc1ccc(C(F)(F)F)nc1 (stereo unspecified),Log EC50,[4],-5.44
